Broadly, the IC50 is the concentration that inhibits the measured activity by half. One may read the AUC as concentration integrated over time. A low value points to low exposure.

Activity calls are given as the source filed them. The rule behind the calls is not given here.

Data set [1] addresses Tyrosine-protein kinase BTK (Homo sapiens, UniProt Q06187). The experiment in a line: Inhibition of BTK autophosphorylation at Y223 in human TMD8 cells after 4 hrs by Western blot method.
Data set [2] deals with Rattus norvegicus. The experiment in a line: Half life in rat at 1 mg/kg, iv. The data set is classed as ADME, organism-based. The following applies: in vivo. Summed up: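 Rats given 1 mg/kg intravenously; vehicle DMSO, Tween 80, normal saline; values are the average of three determinations.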
The subject of data set [3] is TMD8. The data set is described as follows: Induction of apoptosis in human TMD8 cells assessed as late apoptotic cells at 1000 nM after 72 hrs by Annexin-FITC/propidium iodide staining-based flow cytometric method (reference value: 3.2%). The data set is classed as functional. On the technique in general: A flow cytometer gives signals particle by particle.
In data set [4] the test system is TMD8. The experiment in a line: Cell cycle arrest in human TMD8 cells assessed as accumulation at G2 phase at 10 nM after 48 hrs by propidium iodide staining-based flow cytometric method (reference value: 14.53%). In kind it is functional. The procedure, abridged:
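TMD8 cells in RPMI-1640 with FBS, 37 °C, 5% CO2, treated at indicated concentrations for 48 h; permeabilized cells stained with propidium iodide and analysed by flow cytometry for cell-cycle phase distribution. Three independent experiments, mean ± SD.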

Data set [5] addresses T1, Receptor-type tyrosine-protein kinase FLT3 (Homo sapiens, UniProt P36888).
T1 sequence (P36888 whole entry): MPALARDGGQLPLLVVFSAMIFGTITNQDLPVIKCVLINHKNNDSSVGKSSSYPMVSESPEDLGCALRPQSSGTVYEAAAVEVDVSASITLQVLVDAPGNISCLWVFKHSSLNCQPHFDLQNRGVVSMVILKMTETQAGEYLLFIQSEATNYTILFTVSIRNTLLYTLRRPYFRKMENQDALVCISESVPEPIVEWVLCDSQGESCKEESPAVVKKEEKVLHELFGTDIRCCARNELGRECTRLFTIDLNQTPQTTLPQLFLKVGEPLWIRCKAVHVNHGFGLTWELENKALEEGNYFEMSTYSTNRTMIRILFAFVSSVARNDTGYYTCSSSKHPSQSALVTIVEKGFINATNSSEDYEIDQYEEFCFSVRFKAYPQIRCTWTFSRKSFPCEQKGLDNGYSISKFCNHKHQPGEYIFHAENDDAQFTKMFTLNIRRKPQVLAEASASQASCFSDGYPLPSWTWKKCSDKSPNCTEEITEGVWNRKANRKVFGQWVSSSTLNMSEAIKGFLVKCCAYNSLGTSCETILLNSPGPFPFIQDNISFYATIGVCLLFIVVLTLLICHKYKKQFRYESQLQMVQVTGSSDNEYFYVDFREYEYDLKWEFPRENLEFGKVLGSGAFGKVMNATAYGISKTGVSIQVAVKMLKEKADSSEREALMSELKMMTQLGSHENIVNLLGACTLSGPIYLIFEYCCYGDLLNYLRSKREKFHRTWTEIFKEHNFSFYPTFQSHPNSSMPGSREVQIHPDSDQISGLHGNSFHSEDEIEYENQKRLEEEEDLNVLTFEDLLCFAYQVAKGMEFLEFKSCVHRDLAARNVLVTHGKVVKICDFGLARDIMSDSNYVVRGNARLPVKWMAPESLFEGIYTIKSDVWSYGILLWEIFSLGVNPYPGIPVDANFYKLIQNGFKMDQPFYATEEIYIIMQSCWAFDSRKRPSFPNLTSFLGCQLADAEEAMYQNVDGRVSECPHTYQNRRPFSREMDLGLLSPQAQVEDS
The data set is described as follows: Inhibition of recombinant human FLT3 using Poly(Glu, Tyr) 4:1 as substrate after 1 hr by ELISA. Summed up:
(§1)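 Kinase activity was measured by ELISA on wells precoated with 20 µg/mL poly(Glu,Tyr) 4:1. Enzyme was incubated with compound in 50 mM HEPES pH 7.4, 20 mM MgCl2, 0.1 mM MnCl2, 0.2 mM Na3VO4, 1 mM DTT with 5 µM ATP at 37 °C for 1 h. Phosphotyrosine was detected with PY99 antibody, HRP secondary and OPD, read at A492. IC50 is the mean of duplicates.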
Background: ELISA stands for enzyme-linked immunosorbent assay.

Data set [6] concerns TMD8. The data set is described as follows: Cell cycle arrest in human TMD8 cells assessed as accumulation at G1 phase after 48 hrs by propidium iodide staining-based flow cytometric method. In kind it is functional.
The test system of data set [7] is TMD8. The data set is described as follows: Induction of apoptosis in human TMD8 cells assessed as late apoptotic cells at 10 nM after 72 hrs by Annexin-FITC/propidium iodide staining-based flow cytometric method (reference value: 3.2%). In kind it is functional.
The test system of data set [8] is TMD8. The experiment in a line: Induction of apoptosis in human TMD8 cells assessed as early apoptotic cells at 1000 nM after 72 hrs by Annexin-FITC/propidium iodide staining-based flow cytometric method (reference value: 7.98%). In kind it is functional.
Data set [9] is described as follows: Drug metabolism in rat liver microsomes assessed as (S)-N-(4-amino-5-(4-hydroxyphenyl)-6-methylene-7,8-dihydro-6H-pyrimido[5,4-b]pyrrolizin-7-yl)acrylamide formation after 3 hrs. In kind it is ADME, microsome. (In general: Microsomes from liver hold many membrane-bound enzymes, among them those of drug oxidation.)
A further data set concerns Mus musculus. The data set is described as follows: In vivo inhibition of BTK in human TMD8 cells xenografted in CB17 SCID nude mouse assessed as decrease in PLCgamma2 phosphorylation at Y759 at 15 mg/kg, […] by Western blot method. The data set is classed as functional, organism-based.
Data set [10] addresses Tyrosine-protein kinase Blk (Homo sapiens, UniProt P51451). The experiment in a line: Inhibition of recombinant human BLK using Poly(Glu, Tyr) 4:1 as substrate after 1 hr by ELISA. Summed up:
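Purchased active kinase incubated with compound on wells precoated with 20 µg/mL poly(Glu,Tyr) 4:1, in 50 mM HEPES pH 7.4, 20 mM MgCl2, 0.1 mM MnCl2, 0.2 mM Na3VO4, 1 mM DTT, 5 µM ATP, 37 °C, 1 h. Phosphotyrosine detected with PY99 antibody, HRP secondary, OPD, A492. IC50 as mean of duplicates.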

Data set [11] has as its system Rattus norvegicus. The data set is described as follows: AUC (0 to infinity) in rat at 3 mg/kg, po. In kind it is ADME, organism-based. On the set-up: dose 3 mg/kg, time infinity, route oral. The following applies: in vivo. Summed up:
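Rats dosed orally at 3 mg/kg; vehicle DMSO, Tween 80, normal saline; values are the average of three determinations.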

In data set [12] the test system is TMD8. The experiment in a line: Induction of apoptosis in human TMD8 cells assessed as early apoptotic cells at 100 nM after 72 hrs by Annexin-FITC/propidium iodide staining-based flow cytometric method (reference value: 7.98%). In kind it is functional.
For data set [13], the system named is TMD8. The data set is described as follows: Cell cycle arrest in human TMD8 cells assessed as accumulation at G2 phase at 100 nM after 48 hrs by propidium iodide staining-based flow cytometric method (reference value: 14.53%). In kind it is functional.
Data set [14] has as its system TMD8. The experiment in a line: Cell cycle arrest in human TMD8 cells assessed as accumulation at G1 phase at 100 nM after 48 hrs by propidium iodide staining-based flow cytometric method (reference value: 51.33%). In kind it is functional.
For data set [15], the target named is Epidermal growth factor receptor (Homo sapiens, UniProt P00533). The data set is described as follows: Inhibition of recombinant human EGFR using Poly(Glu, Tyr) 4:1 as substrate after 1 hr by ELISA. Summed up:
as §1

Data set [16] in a line: Drug metabolism in human liver microsomes assessed as (S)-N-(4-amino-5-(4-hydroxyphenyl)-6-methylene-7,8-dihydro-6H-pyrimido[5,4-b]pyrrolizin-7-yl)acrylamide formation after 3 hrs. In kind it is ADME, microsome.

Sequence of Tyrosine-protein kinase Blk (P51451 whole entry): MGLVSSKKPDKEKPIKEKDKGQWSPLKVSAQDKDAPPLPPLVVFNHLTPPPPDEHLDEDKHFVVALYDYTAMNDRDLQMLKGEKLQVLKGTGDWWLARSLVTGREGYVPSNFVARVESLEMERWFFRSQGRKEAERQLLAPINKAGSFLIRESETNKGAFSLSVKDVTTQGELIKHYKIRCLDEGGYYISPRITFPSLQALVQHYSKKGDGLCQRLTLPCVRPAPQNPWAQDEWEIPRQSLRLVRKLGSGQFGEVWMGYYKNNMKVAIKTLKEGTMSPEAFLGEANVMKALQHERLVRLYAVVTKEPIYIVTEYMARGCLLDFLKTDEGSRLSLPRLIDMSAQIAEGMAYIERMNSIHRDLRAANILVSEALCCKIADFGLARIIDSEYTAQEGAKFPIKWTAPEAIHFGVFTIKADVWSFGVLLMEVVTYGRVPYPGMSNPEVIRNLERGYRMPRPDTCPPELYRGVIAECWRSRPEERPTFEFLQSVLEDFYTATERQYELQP
Sequence of Tyrosine-protein kinase BTK (Q06187 whole entry): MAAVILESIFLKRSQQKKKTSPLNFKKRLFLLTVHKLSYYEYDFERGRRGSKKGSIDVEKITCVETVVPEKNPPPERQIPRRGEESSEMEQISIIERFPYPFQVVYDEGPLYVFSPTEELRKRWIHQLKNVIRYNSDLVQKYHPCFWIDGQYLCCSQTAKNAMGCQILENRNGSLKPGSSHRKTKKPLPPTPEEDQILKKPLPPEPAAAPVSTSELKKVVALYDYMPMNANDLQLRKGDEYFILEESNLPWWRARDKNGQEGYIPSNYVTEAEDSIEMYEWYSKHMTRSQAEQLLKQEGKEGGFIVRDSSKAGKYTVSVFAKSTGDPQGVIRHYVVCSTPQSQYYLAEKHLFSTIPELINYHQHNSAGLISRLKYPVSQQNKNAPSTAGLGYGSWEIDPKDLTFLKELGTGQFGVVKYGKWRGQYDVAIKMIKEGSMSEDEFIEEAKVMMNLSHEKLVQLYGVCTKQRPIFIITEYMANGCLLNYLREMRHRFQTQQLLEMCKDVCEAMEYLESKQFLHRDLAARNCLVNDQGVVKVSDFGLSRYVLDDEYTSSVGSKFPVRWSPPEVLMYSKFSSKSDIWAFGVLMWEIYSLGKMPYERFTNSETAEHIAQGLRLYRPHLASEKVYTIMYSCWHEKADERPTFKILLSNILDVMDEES
Sequence of Epidermal growth factor receptor (P00533 whole entry): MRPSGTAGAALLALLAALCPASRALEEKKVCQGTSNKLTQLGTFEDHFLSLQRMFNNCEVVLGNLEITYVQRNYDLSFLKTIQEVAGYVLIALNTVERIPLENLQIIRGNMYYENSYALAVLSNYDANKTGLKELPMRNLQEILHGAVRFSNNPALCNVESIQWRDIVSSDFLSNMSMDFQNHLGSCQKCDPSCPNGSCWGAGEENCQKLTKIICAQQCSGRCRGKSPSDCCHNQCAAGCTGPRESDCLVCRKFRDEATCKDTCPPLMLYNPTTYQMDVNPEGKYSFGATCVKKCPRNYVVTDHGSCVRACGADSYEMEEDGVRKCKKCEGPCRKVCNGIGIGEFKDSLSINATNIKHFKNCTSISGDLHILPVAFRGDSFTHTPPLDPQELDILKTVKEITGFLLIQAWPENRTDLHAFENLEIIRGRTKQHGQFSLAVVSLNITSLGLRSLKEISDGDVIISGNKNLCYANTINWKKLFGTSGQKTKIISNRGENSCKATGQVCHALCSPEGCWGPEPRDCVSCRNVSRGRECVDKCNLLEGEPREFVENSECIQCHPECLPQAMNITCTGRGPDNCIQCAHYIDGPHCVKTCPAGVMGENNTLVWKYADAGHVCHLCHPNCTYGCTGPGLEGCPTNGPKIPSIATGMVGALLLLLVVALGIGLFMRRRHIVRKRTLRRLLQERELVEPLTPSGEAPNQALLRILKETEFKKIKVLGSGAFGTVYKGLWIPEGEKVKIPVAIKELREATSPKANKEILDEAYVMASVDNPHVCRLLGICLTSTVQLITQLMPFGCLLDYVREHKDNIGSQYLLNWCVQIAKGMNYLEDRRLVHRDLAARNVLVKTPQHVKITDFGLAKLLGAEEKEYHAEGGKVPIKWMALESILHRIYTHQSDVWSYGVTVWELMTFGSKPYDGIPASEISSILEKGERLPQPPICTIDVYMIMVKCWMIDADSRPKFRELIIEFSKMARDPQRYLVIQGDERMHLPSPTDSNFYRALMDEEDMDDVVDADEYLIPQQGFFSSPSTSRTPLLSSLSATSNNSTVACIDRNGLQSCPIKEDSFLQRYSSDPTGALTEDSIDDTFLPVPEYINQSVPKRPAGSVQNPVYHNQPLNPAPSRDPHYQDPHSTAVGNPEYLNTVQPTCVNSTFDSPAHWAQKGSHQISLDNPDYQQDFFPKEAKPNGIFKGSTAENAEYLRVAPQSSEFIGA

Take `C=CC(=O)N[C@@H]1Cn2c(c(-c3ccc(Oc4ccccc4)cc3)c3c(N)ncnc32)C1=C`: the IC50 is below 10 nM in [1], 55 nM in data set [5], 0.2 nM in data set [10] and 1.3 nM in data set [15]. In addition, in the data set with Rattus norvegicus [2], the t1/2 was 34.2 min. For the same compound, the Activity in the data set on TMD8 [3] was 27.9%; in the data set with TMD8 [4], 11.12%; with TMD8 [6], “Dose-dependent effect”; in the data set on TMD8 [7], 12.5%; with TMD8 [8], 51.1%; in the data set on TMD8 [12], 34.5%. The Activity in the data set on TMD8 [13] was 10.04%; in the data set with TMD8 [14], 77.17%. The Drug metabolism result in [9] and in [16] was “Metabolite_Detected” in each case. The inhibition entry in the data set with Mus musculus was “Active”. Moreover, the exposure (AUC) with Rattus norvegicus [11] was found to be 211 ng·h/mL.

The record behind these values is ChEMBL document CHEMBL4184325, “Discovery of 4,7-Diamino-5-(4-phenoxyphenyl)-6-methylene-pyrimido[5,4- b]pyrrolizines as Novel Bruton's Tyrosine Kinase Inhibitors” (J Med Chem, 2018).
